Test [1] concerns the target dSAMTOR (WT, full-length) (Drosophila melanogaster, UniProt Q9W138). The test is described as follows: ITC ligand binding, WT dSAMTOR. The note with it: ITC, 25°C, WT dSAMTOR. In a few lines:
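Full-length dSAMTOR was expressed as His6-SUMO fusion in E. coli BL21 (DE3), Ni-NTA purified, tag-cleaved, then gel-filtered into 10 mM Hepes pH 7.5, 150 mM NaCl, 1 mM DTT. ITC ran at 25°C: 20 × 2 µl injections of 1 mM SAM or SAH into 0.2 mM protein, discarding an initial 0.8 µl injection, with a buffer background titration. Single-site nonlinear least-squares fit gave ΔH, n and Kd.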

For test [2], the target named is N-terminal truncated dSAMTOR (Δ1-64) (Drosophila melanogaster, UniProt Q9W138). The experiment in a line: ITC ligand binding, Δ1-64 dSAMTOR. The note with it: ITC, 25°C, Δ1-64 dSAMTOR. In a few lines:
(§1)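 Tag-free dSAMTOR, expressed as His6-SUMO fusion in E. coli BL21(DE3), purified by Ni-NTA and gel filtration into 10 mM Hepes pH 7.5, 150 mM NaCl, 1 mM DTT. At 25°C, 1 mM SAM or SAH was titrated into 0.2 mM protein over 20 injections, with a background titration into buffer. Single-site fit gave Kd, ΔH and n; ΔG and ΔS were calculated. Runs: three for measurable binding, two for undetectable binding.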

A further test concerns the target V66W/E67P mutant dSAMTOR (Drosophila melanogaster, UniProt Q9W138, E67P/V66W). The test is described as follows: ITC ligand binding, V66W/E67P dSAMTOR. The note with it: ITC, 25°C, V66W/E67P dSAMTOR. In a few lines:
as §1

Another test concerns the target R73A mutant dSAMTOR (Drosophila melanogaster, UniProt Q9W138, R73A). The experiment in a line: ITC ligand binding, R73A dSAMTOR. The note with it: 25°C, ND = not detected. A digest of the protocol:
as §1

A further test deals with D150A mutant dSAMTOR (Drosophila melanogaster, UniProt Q9W138, D150A). The experiment in a line: ITC ligand binding, D150A dSAMTOR. The note with it: 25°C, ND = not detected. A digest of the protocol:
as §1

For another test, the target named is D162A mutant dSAMTOR (Drosophila melanogaster, UniProt Q9W138, D162A). The test is described as follows: ITC ligand binding, D162A dSAMTOR. The note with it: 25°C, ND = not detected. A digest of the protocol: as §1
For the next test, the target named is L151A mutant dSAMTOR (Drosophila melanogaster, UniProt Q9W138, L151A). The experiment in a line: ITC ligand binding, L151A dSAMTOR. The note with it: 25°C, ND = not detected. In a few lines:
as §1

The next test concerns the target L163A mutant dSAMTOR (Drosophila melanogaster, UniProt Q9W138, F163A). The experiment in a line: ITC ligand binding, L163A dSAMTOR. The note with it: 25°C, L163A dSAMTOR (text b27: F163A), ND = not detected. In a few lines: as §1
Another test addresses L197A mutant dSAMTOR (Drosophila melanogaster, UniProt Q9W138, L197A). The experiment in a line: ITC ligand binding, L197A dSAMTOR. The note with it: 25°C, ND = not detected. A digest of the protocol: as §1
The target in the next test is Y201A mutant dSAMTOR (Drosophila melanogaster, UniProt Q9W138, Y201A). The experiment in a line: ITC ligand binding, Y201A dSAMTOR. A digest of the protocol: as §1
The next test has as its target M202A mutant dSAMTOR (Drosophila melanogaster, UniProt Q9W138, M202A). The experiment in a line: ITC ligand binding, M202A dSAMTOR. The note with it: 25°C, ND = not detected. A digest of the protocol:
as §1

The target in the next test is F135A mutant dSAMTOR (Drosophila melanogaster, UniProt Q9W138, F135A). The test is described as follows: ITC ligand binding, F135A dSAMTOR. The note with it: ITC. In a few lines: as §1
The target in a further test is hSAMTOR. The note with it: read-out: dissociation constant (Kd); cited from earlier work.
Test [3] addresses T1, hSAMTOR (WT) interaction with GATOR1-KICSTOR (Homo sapiens, UniProt Q1RMZ1).
T1 sequence (Q1RMZ1 1-405): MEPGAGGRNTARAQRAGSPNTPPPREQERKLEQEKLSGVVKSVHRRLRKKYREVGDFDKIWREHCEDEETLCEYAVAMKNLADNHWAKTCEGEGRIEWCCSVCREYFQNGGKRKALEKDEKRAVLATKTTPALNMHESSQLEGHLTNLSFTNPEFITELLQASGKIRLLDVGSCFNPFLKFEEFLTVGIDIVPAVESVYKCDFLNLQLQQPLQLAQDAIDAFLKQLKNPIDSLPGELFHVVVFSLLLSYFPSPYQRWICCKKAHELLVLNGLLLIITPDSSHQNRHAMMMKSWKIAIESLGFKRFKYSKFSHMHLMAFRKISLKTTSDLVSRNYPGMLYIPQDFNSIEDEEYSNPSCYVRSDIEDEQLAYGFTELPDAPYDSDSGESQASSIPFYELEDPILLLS
The note with it: previous cell biology data; cited from earlier work.

Usually Kd stands for the free concentration of one partner at which half of the binding sites on the other are occupied at equilibrium, for simple one-to-one binding.

N-terminal truncated dSAMTOR (Δ1-64), sequence (Q9W138 65-302, stated change not applied): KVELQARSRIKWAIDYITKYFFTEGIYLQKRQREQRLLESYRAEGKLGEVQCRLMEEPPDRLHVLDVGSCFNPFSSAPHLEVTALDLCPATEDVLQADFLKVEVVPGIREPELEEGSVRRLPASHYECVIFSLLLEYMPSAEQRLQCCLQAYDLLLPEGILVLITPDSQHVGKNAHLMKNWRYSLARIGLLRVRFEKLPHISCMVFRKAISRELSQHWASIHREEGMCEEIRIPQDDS
Y201A mutant dSAMTOR, sequence (Q9W138 whole entry Y201A): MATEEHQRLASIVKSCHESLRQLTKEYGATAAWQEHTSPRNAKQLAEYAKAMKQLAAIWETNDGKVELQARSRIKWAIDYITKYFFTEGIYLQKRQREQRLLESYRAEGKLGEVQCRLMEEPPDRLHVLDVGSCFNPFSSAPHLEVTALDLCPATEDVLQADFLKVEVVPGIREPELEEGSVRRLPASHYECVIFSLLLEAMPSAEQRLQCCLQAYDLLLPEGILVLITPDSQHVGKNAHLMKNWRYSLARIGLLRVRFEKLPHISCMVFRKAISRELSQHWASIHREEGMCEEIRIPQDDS
V66W/E67P mutant dSAMTOR, sequence (Q9W138 whole entry V66W/E67P): as the sequence (Q9W138 whole entry Y201A) above, with V66W, E67P, A201Y counted along it
F135A mutant dSAMTOR, sequence (Q9W138 whole entry F135A): as the sequence (Q9W138 whole entry Y201A) above, with F135A, A201Y counted along it
dSAMTOR (WT, full-length), sequence (Q9W138 whole entry, the tested form may be a part): as the sequence (Q9W138 whole entry Y201A) above, with A201Y counted along it
L151A mutant dSAMTOR, sequence (Q9W138 whole entry L151A): as the sequence (Q9W138 whole entry Y201A) above, with L151A, A201Y counted along it
R73A mutant dSAMTOR, sequence (Q9W138 whole entry R73A): as the sequence (Q9W138 whole entry Y201A) above, with R73A, A201Y counted along it
L163A mutant dSAMTOR, sequence (Q9W138 whole entry F163A): as the sequence (Q9W138 whole entry Y201A) above, with F163A, A201Y counted along it
D162A mutant dSAMTOR, sequence (Q9W138 whole entry D162A): as the sequence (Q9W138 whole entry Y201A) above, with D162A, A201Y counted along it
D150A mutant dSAMTOR, sequence (Q9W138 whole entry D150A): as the sequence (Q9W138 whole entry Y201A) above, with D150A, A201Y counted along it
M202A mutant dSAMTOR, sequence (Q9W138 whole entry M202A): as the sequence (Q9W138 whole entry Y201A) above, with A201Y, M202A counted along it
L197A mutant dSAMTOR, sequence (Q9W138 whole entry L197A): as the sequence (Q9W138 whole entry Y201A) above, with L197A, A201Y counted along it

Consider `Nc1ncnc2c1ncn2[C@@H]1O[C@H](CO)[C@@H](O)[C@H]1O` [adenosine], for which, in test [1], the Kd result is “no measurable binding”.
For the compound `CSCC[C@H](N)C(=O)O` [methionine], in test [1], the Kd result is listed as “no measurable binding”.
As for `Nc1ncnc2c1ncn2[C@@H]1O[C@H](CSCC[C@H](N)C(=O)O)[C@@H](O)[C@H]1O` [SAH, S-adenosyl-L-homocysteine], the Kd is 8.7 ± 0.92 µM in test [1]; 13.1 ± 0.8 µM in [2]; 11.3 ± 0.37 µM on V66W/E67P mutant dSAMTOR; “completely abolish SAH binding” at R73A mutant dSAMTOR; “completely abolish SAH binding” at D150A mutant dSAMTOR; “completely abolish SAH binding” on D162A mutant dSAMTOR. The Kd result at L151A mutant dSAMTOR is “completely abolish SAH binding”; on L163A mutant dSAMTOR it was “completely abolish SAH binding”; at L197A mutant dSAMTOR it was “completely abolish SAH binding”; on Y201A mutant dSAMTOR (25°C, Y201A dSAMTOR), 67.3 ± 6.03 µM; at M202A mutant dSAMTOR, “completely abolish SAH binding”; at F135A mutant dSAMTOR (25°C, F135A dSAMTOR), 4.76 ± 0.71 µM. At hSAMTOR, the Kd was 4.6 µM. Also, the TΔS in test [1] was -2.99 kcal/mol; in test [2], -8.08 kcal/mol; on Y201A mutant dSAMTOR (25°C, Y201A dSAMTOR), 2.80 kcal/mol; at F135A mutant dSAMTOR (25°C, F135A dSAMTOR), -1.26 kcal/mol. Moreover, the n value in [1] was found to be 0.81 ± 0.09; in test [2], 0.67 ± 0.04; on V66W/E67P mutant dSAMTOR it was 1.02 ± 0.02; on Y201A mutant dSAMTOR (25°C, Y201A dSAMTOR), 0.74 ± 0.02; at F135A mutant dSAMTOR (25°C, F135A dSAMTOR), 0.80 ± 0.02. Also, the ΔH in [1] was -9.94 ± 1.48 kcal/mol; in test [2] it was -14.70 ± 1.05 kcal/mol; on V66W/E67P mutant dSAMTOR, -5.09 ± 0.12 kcal/mol; on Y201A mutant dSAMTOR (25°C, Y201A dSAMTOR), -2.89 ± 0.17 kcal/mol; at F135A mutant dSAMTOR (25°C, F135A dSAMTOR), -8.52 ± 0.51 kcal/mol. Also, on Y201A mutant dSAMTOR (Y201A vs WT dSAMTOR), the “decrease of binding affinity compared to the WT dSAMTOR” value worked out at 7.7 fold. Besides, the “increase of binding affinity compared to the WT dSAMTOR” value at F135A mutant dSAMTOR (F135A vs WT dSAMTOR) was less than 2 fold. Besides, in test [3], the “effect of ligand binding on interaction of hSAMTOR with GATOR1-KICSTOR” value is “can disrupt the interaction of hSAMTOR with GATOR1-KICSTOR”.

The record behind these values is paper PMC10883374 (Science Advances, 2022).
